The source of these data is ChEMBL document CHEMBL3243953, “5-Aryl-1,5-dihydro-2H-1,4-benzodiazepin-2-one derivatives as antianxiety agents” (J Med Chem, 1977).

SMILES strings stand for the structures. A value given as a limit tells only on which side of the number the result lay.

The test system of data set [1] is Mus musculus. As to the kind of experiment: Anticonvulsant activity in po dosed mouse by maximal electroshock test. In kind it is functional. The method, boiled down:
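Maximal electroshock test in mice after oral dosing, used as a measure of anticonvulsant activity; ED50 (mg/kg) reported.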

Data set [2] concerns Mus musculus. Briefly: Anticonvulsant activity in po dosed mouse assessed as inhibition of pentylene-tetrazole-induced convulsion. It is filed as functional. The gist of the method: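 Antagonism of pentylenetetrazole-induced convulsions in orally dosed mice, used as a measure of tranquilizing activity; ED50 (mg/kg) reported.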
For data set [3], the system named is Mus musculus. Briefly: Muscle relaxant activity in po dosed mouse assessed as muscle relaxation by rotarod test. In kind it is functional. The gist of the method:
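Rotarod performance test in mice after oral dosing, used as a measure of muscle relaxant activity; result expressed as ED50 (mg/kg).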

Data set [4] can be described thus: Acute toxicity in po dosed mouse. It is filed as organism-based. Particulars: in vivo. The gist of the method:
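Mice dosed orally; acute toxicity expressed as LD50 (mg/kg), calculated by the Bliss method.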

Regarding `CC(=O)OC1(c2ccccc2)c2cc([N+](=O)[O-])ccc2NC(=O)CN1[N+](=O)[O-]` (stereo unspecified), the ED50 is over 100 mg/kg in data set [1], 58 mg/kg in data set [2] and over 100 mg/kg in data set [3]. The molecule further showed an LD50 in data set [4] of over 1000 mg/kg.

For `COC1(c2ccccc2)c2cc(Cl)ccc2NC(=O)CN1[N+](=O)[O-]` (stereo unspecified), the ED50 in data set [1], in data set [2] and in data set [3] was over 100 mg/kg in each case. The same molecule registered an LD50 in data set [4] of over 1000 mg/kg.

For the molecule `COC1(c2ccccc2)c2cc([N+](=O)[O-])ccc2NC(=O)CN1[N+](=O)[O-]` (stereo unspecified), the ED50 was over 100 mg/kg in data set [1], 13 mg/kg in data set [2] and over 100 mg/kg in data set [3]. In data set [4], this molecule had an LD50 of over 1000 mg/kg.

As for `COC1(c2ccccc2)N=CC(=O)N(C)c2ccc(Cl)cc21` (stereo unspecified), the ED50 amounted to 53 mg/kg in data set [1], 0.7 mg/kg in data set [2] and 27.5 mg/kg in data set [3]. The LD50 in data set [4] was over 1000 mg/kg.

For the molecule `COC1(c2ccccc2)N=CC(=O)N(C)c2ccc([N+](=O)[O-])cc21` (stereo unspecified), the ED50 in data set [1] turned out to be 76 mg/kg; in data set [2], 0.7 mg/kg; in data set [3] it was 5.2 mg/kg. Moreover, in data set [4], the LD50 is 750 mg/kg.

In the case of `COC1(c2ccccc2)c2cc(Cl)ccc2N(C)C(=O)CN1[N+](=O)[O-]` (stereo unspecified), the ED50 in data set [1], in data set [2] and in data set [3] was over 100 mg/kg in each case. The LD50 in data set [4] is over 1000 mg/kg.

On to `COC1(c2ccccc2)N=CC(=O)Nc2ccc(Cl)cc21` (stereo unspecified), for which the ED50 in data set [1] was over 100 mg/kg; in data set [2], 1.6 mg/kg; in data set [3], 28.1 mg/kg. Further, in data set [4], the LD50 is over 1000 mg/kg.

`COC1(c2ccccc2)N=CC(=O)Nc2ccc([N+](=O)[O-])cc21` (stereo unspecified): the ED50 was over 100 mg/kg in data set [1], 1.4 mg/kg in data set [2] and 19.1 mg/kg in data set [3]. This molecule also gave an LD50 in data set [4] of over 1000 mg/kg.

Regarding `O=C1Nc2ccc(Cl)cc2C(c2ccccc2)=NC1OCCO` (stereo unspecified), the ED50 in data set [1] is over 100 mg/kg; in data set [2] it was 36 mg/kg; in data set [3] it was over 100 mg/kg. For the same molecule, the LD50 in data set [4] is over 1000 mg/kg.

Take `O=C1Nc2ccc([N+](=O)[O-])cc2C(c2ccccc2)=NC1OCCO` (stereo unspecified): the ED50 was over 100 mg/kg in data set [1], 9.2 mg/kg in data set [2] and over 100 mg/kg in data set [3]. This molecule also returned an LD50 in data set [4] of over 1000 mg/kg.

On to `O=C1Nc2ccc(Cl)cc2C(c2ccccc2)=NC1OCCCl` (stereo unspecified), for which the ED50 in data set [1] is over 100 mg/kg; in data set [2], 13 mg/kg; in data set [3], over 100 mg/kg. The LD50 in data set [4] is over 1000 mg/kg.

For the molecule `O=C1Nc2ccc([N+](=O)[O-])cc2C(c2ccccc2)=NC1OCCCl` (stereo unspecified), the values for the ED50 in data set [1], in data set [2] and in data set [3] were over 100 mg/kg, 9.2 mg/kg and over 100 mg/kg, respectively. Also, the LD50 in data set [4] was over 1000 mg/kg.

In the case of `O=C1Nc2ccc(Cl)cc2C(c2ccccc2)=NC1NO` (stereo unspecified), the values for the ED50 in data set [1], in data set [2] and in data set [3] were over 100 mg/kg, 32 mg/kg and over 100 mg/kg, respectively. For the same molecule, the LD50 in data set [4] is over 1000 mg/kg.

Consider `N#CC1N=C(c2ccccc2)c2cc(Cl)ccc2NC1=O` (stereo unspecified), for which the ED50 is over 100 mg/kg in data set [1], 14 mg/kg in data set [2] and over 100 mg/kg in data set [3]. The same molecule came in with an LD50 in data set [4] of over 1000 mg/kg.

In the case of `N#CC1N=C(c2ccccc2)c2cc([N+](=O)[O-])ccc2NC1=O` (stereo unspecified), the ED50 in data set [1], in data set [2] and in data set [3] was over 100 mg/kg in each case. Moreover, the LD50 in data set [4] is over 1000 mg/kg.

Turning to `NC1N=C(c2ccccc2)c2cc(Cl)ccc2NC1=O` (stereo unspecified), the results for the 50% effective dose (ED50) in data set [1], in data set [2] and in data set [3] were over 100 mg/kg, 85 mg/kg and over 100 mg/kg, respectively. The molecule further returned an LD50 in data set [4] of over 1000 mg/kg.

Turning to `CNC1=NC(c2ccccc2)c2cc([N+](=O)[O-])ccc2N(C)C1=O` (stereo unspecified), the ED50 in data set [1], in data set [2] and in data set [3] was over 100 mg/kg each time. The molecule also registered an LD50 in data set [4] of over 1000 mg/kg.

As for `CN1C(=O)CN=C(c2ccccc2)c2cc(Cl)ccc21` [DIAZEPAM], the results for the ED50 in data set [1], in data set [2] and in data set [3] were 62.2 mg/kg, 1.2 mg/kg and 14.4 mg/kg, respectively.
